This note sets out measurements from ChEMBL document CHEMBL4184319, “Fluorescent-Labeled Selective Adenosine A2B Receptor Antagonist Enables Competition Binding Assay by Flow Cytometry” (J Med Chem, 2018).

The target in experiment [1] is T1, Adenosine receptor A2b (Homo sapiens, UniProt P29275).
T1 sequence (P29275 whole entry): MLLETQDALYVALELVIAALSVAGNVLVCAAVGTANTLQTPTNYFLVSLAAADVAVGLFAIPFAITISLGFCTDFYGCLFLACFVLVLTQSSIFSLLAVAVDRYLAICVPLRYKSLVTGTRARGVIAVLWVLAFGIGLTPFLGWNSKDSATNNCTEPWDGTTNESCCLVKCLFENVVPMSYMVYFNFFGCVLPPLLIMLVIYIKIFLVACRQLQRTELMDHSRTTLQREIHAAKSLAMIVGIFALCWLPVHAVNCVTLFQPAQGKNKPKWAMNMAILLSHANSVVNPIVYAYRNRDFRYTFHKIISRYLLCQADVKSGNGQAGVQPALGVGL
Put plainly: biochemical.

The target of experiment [2] is T2, Adenosine receptor A3 (Homo sapiens, UniProt P0DMS8).
T2 sequence (P0DMS8 whole entry): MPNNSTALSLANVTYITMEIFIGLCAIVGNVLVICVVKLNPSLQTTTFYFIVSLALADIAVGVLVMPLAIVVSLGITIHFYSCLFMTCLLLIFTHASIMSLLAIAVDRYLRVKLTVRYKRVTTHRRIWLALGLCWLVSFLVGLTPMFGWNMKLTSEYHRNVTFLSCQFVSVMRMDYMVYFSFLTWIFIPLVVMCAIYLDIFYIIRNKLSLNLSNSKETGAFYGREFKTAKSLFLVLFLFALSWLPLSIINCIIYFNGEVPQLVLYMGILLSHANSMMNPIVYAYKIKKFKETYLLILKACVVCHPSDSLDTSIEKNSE
The experiment can be described thus: Displacement of [3H]PSB-11 from recombinant human adenosine A3 receptor expressed in CHO cell membranes after 180 mins by liquid scintillation counting method. Put shortly: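 Human A3AR CHO cell membranes were pre-incubated 10–15 min with adenosine deaminase (0.12 IU/mL), then incubated with [3H]PSB-11 (1 nM) at rt, with 2.5% DMSO final. Nonspecific binding was defined with 100 µM R-PIA. Incubation ended by GF/B filtration with ice-cold 50 mM Tris-HCl (pH 7.4) rinses. Test compounds were run at 6–7 concentrations over 3 log units, in ≥3 independent experiments in duplicate.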
Background: Displacement assays read how much labelled ligand stays bound in the presence of the test substance.

Experiment [3] has as its target T1, Adenosine receptor A2b. Put plainly: Displacement of PSB-12105 from recombinant human adenosine A2B receptor expressed in CHO cell membranes preincubated for 30 mins followed by PSB-12105 addition measured after 20 mins by flow cytometric method. Format: cell-based. Put shortly:
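Live CHO-hA2B cells were pre-treated with ADA (2 U/mL, 2 h, 37°C), detached with 5 mM EDTA, and resuspended in HBSS with 2 U/mL ADA at 2.5×10^5 cells/well in 96-well format. Antagonists pre-incubated 30 min at 37°C, then fluorescent ligand (100 nM) added for 20 min at 37°C. 3-5 independent experiments in duplicate.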
For orientation: In flow cytometry, cells or beads pass a laser one at a time.

In experiment [4] the target is T1, Adenosine receptor A2b. The experiment can be described thus: Antagonist activity at recombinant human adenosine A2B receptor expressed in CHO cell membranes assessed as inhibition of NECA-induced cAMP accumulation preincubated for 1 hr followed by NECA induction measured after 5 mins in presence of [3H]cAMP and bovine cAMP-binding protein by liquid scintillation counting method. Format: functional. The gist of the method:
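CHO cells stably expressing human A2BAR, pre-incubated with antagonist dilutions for 1 h at 37°C, then stimulated with NECA (10 µM final) for 5 min at 37°C. Reaction stopped with hot (90 °C) lysis solution (4 mM EDTA, 0.01 % Triton X100). cAMP quantified by radioactive competition with [³H]cAMP and bovine adrenal cAMP-binding protein. Response expressed as % of NECA response without antagonist. Means ± SEM, three independent experiments in duplicate.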
In general terms: cAMP levels reflect the balance of adenylyl cyclase and phosphodiesterase activity.

In experiment [5] the target is Adenosine receptor A1 (Rattus norvegicus) (UniProt P25099). The experiment can be described thus: Displacement of [3H]-CHA from adenosine A1 receptor in rat striatal membranes.
The target of experiment [6] is T3, Adenosine receptor A1 (Rattus norvegicus, UniProt P25099).
T3 sequence (P25099 whole entry): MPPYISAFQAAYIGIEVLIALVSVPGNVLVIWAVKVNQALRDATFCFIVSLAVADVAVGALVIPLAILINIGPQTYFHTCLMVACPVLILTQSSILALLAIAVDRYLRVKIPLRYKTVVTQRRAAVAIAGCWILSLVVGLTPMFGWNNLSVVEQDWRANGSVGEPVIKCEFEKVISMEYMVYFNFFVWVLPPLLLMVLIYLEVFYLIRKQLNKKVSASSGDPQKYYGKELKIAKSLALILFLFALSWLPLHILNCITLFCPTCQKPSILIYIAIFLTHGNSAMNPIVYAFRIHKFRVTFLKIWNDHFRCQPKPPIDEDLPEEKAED
Put plainly: Displacement of [3H]-CHA from adenosine A1 receptor in rat cortical membranes. Format: cell membranes.

Experiment [7] concerns the target T4, Adenosine receptor A3 (Rattus norvegicus, UniProt P28647).
T4 sequence (P28647 whole entry): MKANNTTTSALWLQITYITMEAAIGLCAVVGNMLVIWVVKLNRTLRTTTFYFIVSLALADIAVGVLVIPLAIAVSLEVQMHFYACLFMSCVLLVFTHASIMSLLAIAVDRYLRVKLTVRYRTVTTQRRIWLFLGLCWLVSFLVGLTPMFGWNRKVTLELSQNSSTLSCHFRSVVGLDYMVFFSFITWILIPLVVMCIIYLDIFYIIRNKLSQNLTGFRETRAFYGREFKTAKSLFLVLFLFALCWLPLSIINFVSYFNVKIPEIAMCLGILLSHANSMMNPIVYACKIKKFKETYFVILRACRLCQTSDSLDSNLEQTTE
Put plainly: Displacement of [3H]-(R)-PIA from adenosine A3 receptor in rat testis membranes. It counts as cell membranes, Membrane.

Structures are written as SMILES.

What is called IC50 is the midpoint of a concentration-inhibition curve. Usually Ki stands for a measure of affinity in units of concentration, obtained from inhibition or displacement. For the compound `CCCn1c(=O)[nH]c2nc(-c3ccc(S(=O)(=O)N4CCN(c5ccc(Cl)cc5)CC4)cc3)[nH]c2c1=O`, the IC50 in experiment [1] is 0.534 nM; in experiment [3], 0.739 nM; in experiment [4], 18.3 nM. In experiment [2], the Ki was above 10 µM.
As to `CCNC(=O)[C@H]1O[C@@H](n2cnc3c(NCCCCCCNS(=O)(=O)c4cccc5c(N(C)C)cccc45)ncnc32)[C@H](O)[C@@H]1O`, the Ki in experiment [5] is 4.6 µM; in experiment [6], 27 nM; in experiment [7], 3.6 µM.
